An excerpt weighted towards active compounds, which were near 4.1% of everything screened.
hERG protect – hERG rescue from dofetilide block, primary screen, cell-based, CHO-hERG, FluxOR thallium flux, dofetilide IC70; Voltage-gated inwardly rectifying potassium channel KCNH2 (Homo sapiens), Q12809; dofetilide IC70 present; activation (rescue from dofetilide block), less the hit threshold, % at 10 µM; 310,000 tested, 0.51% active; AID 1511, 2009;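 active = activation above the mean of controls blocked by dofetilide plus 5 SD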;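 also: thallium influx through hERG after potassium depolarization seen as dye fluorescence rise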
KCNQ1 block – inhibitors of human KCNQ1 channel, primary screen, cell-based, thallium flux, high-throughput | CHO-K1 KCNQ1, FluxOR thallium flux fluorescence; hits give high values | B-score at 10 µM | 310,000 tested, 1.3% active;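 active = compounds whose thallium flux B-score, printed positive for inhibition, exceeds three library SD while starting fluorescence stays within three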;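 also: channel opened by potassium depolarization with thallium stimulus after 20 min compound exposure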
KCNK3 inh – human KCNK3 channel inhibitors, primary screen, CHO cells, FluxOR thallium flux, B-score; 340,000 tested, 0.84% active; FluxOR fluorescence; hits give low values; B-score at 10 µM; Potassium channel subfamily K member 3 (Homo sapiens), O14649;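 active = B-score under library mean minus 4 SD, starting fluorescence ratio at most library mean plus 5 SD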;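 also: more negative B-score means stronger inhibition of thallium flux through KCNK3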
KCNK9 inh – KCNK9 potassium channel inhibitors, primary screen, HEK293 cells, thallium flux; FluxOR thallium flux fluorescence; hits give low values; AID 488922, 2010; 310,000 tested, 1.2% active; Potassium channel subfamily K member 9 (Homo sapiens), Q9NPC2; B-score at 10 µM;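 active = ratio B-score over 3 SD below the library mean, with starting fluorescence within 5 SD of its mean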;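 also: negative B-score means less thallium flux so channel inhibition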
KCNQ1 pot – potentiators or activators of KCNQ1 channel, primary screen, cell-based, thallium flux, high-throughput; B-score at 10 µM; AID 2648, 2010; CHO-K1 KCNQ1, thallium flux FluxOR fluorescence; hits give high values; 310,000 tested, 0.35% active;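 active = fluorescence ratio B-score, a plate-corrected score, at least three library SD, with initial intensity B-score within 5 SD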
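Assay system: stable KCNQ1 CHO-K1 line; medium: assay buffer, equal DMSO in all wells; timing: 90 min dye loading and 20 min compound exposure, both at room temperature; technique: kinetic FluxOR thallium fluorescence, 10-s 1-Hz baseline, 110-s post-stimulus read; read-out basis: B score of baseline-normalized fluorescence ratio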
Cl transport mod – KCC2 cotransporter modulators, thallium flux, primary screen, cell-based, HEK293 KCC2, FluoZin-2 fluorescence, MLSMR | Solute carrier family 12 member 5 (Homo sapiens), Q9H2X9 | AID 1456, 2008 | B-score of Tl+ flux slope (higher = more flux/activation; lower = inhibition) at 10 µM | 190,000 tested, 2.2% active | KCC2 cells, thallium flux FluoZin-2 fluorescence;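 active = thallium flux slope and its plate-corrected score both differing from the plate sample mean at a set confidence after two filtering rounds, in either direction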;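 also: slope of fluorescence scaled to starting intensity during 10 to 20 s after thallium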
Of the large screens only hits and unclear results are named; the others gave an inactive call.

N#Cc1nc(-c2ccco2)oc1N1CCCC1	none (no result: Cl transport mod)
CCc1noc(C)c1C(=O)Nc1ccc(C(F)(F)F)cc1	none (no result: Cl transport mod)
O=C(NC(=S)Nc1cccc(C(F)(F)F)c1)c1csnn1	hERG protect 54, KCNQ1 pot 63, Cl transport mod 59
O=c1c2ccccc2nnn1Cc1ccc(F)cc1	none
O=C(NC1CCCCC1)N1CCC(n2cnc3ccccc32)CC1	hERG protect 6.2
CCOC(=O)N1CCN(C(=O)/C(=C/c2cccc3ccccc23)NC(=O)c2ccc(OC)c(OC)c2)CC1	none
S=c1[nH]c(-c2ccc(Cl)cc2)cs1	hERG protect 87, KCNQ1 pot 17, Cl transport mod 55
Cc1ccccc1NC(=O)C(=O)NNC(=O)COc1ccc2ccccc2c1	hERG protect 28.7, KCNQ1 pot 49 (no result: Cl transport mod)
COc1cccc(OCC(=O)NNC(=O)C(=O)Nc2cccc(C)c2)c1	hERG protect 17.4, KCNQ1 pot 21 (no result: Cl transport mod)
CC(C)CC(=O)NC(NC(=S)Nc1sc2c(c1C#N)CCCC2)C(Cl)(Cl)Cl (stereo not given)	KCNK9 inh -7.42 (no result: Cl transport mod)
Cc1ccccc1NS(=O)(=O)c1cc(C(=O)N2CCCC2)ccc1C	none
CS(=O)(=O)N(Cc1ccc(Cl)cc1)c1ccc(C(=O)N/N=C/c2cc3ccccc3nc2Cl)cc1	KCNK9 inh -7.35
C=CCN1C(=O)/C(=C/C=C2/N(CC)c3ccc(S(=O)(=O)N(C)C)cc3N2CC)SC1=S	KCNQ1 block 9
COc1ccc(C(=O)NCC(=O)Nc2ccc(-c3ccccc3)cc2)cc1	none (no result: Cl transport mod)
CN(C)c1ccc(/C=C/c2ccc3ccccc3[n+]2C)cc1	KCNQ1 block 9
COC(=O)c1cccc(-c2ccc(/C=N/N3C(=O)C4C5C=CC(C6CC56)C4C3=O)o2)c1 (stereo not given)	KCNQ1 block 7
Cc1nn(CC(=O)Nc2sc3c(c2C#N)CCC(C(C)(C)C)C3)c(C)c1[N+](=O)[O-] (stereo not given)	KCNQ1 block 8 (no result: Cl transport mod)
CC(Nc1ncnc2ccccc12)c1ccccc1 (stereo not given)	KCNQ1 block 6 (no result: Cl transport mod)
COc1ccc(-n2ncc3c2CC(C)(C)CC3NC(=O)c2ccnn2C)cc1 (stereo not given)	none (no result: Cl transport mod)
CCSc1nc2c(c(=O)[nH]c(=O)n2C)n1C	none
COC(=O)c1ccccc1-c1ccc(/C=N/Nc2nc(N3CCCC3)nc(N3CCCC3)n2)o1	KCNQ1 block 6
CCCCNc1c(-c2ccc(SC(C)CC)cc2)nc2ccccn12 (stereo not given)	KCNQ1 block 8, KCNK9 inh -7.8 (no result: Cl transport mod)
O=C(NCC1CCCN1S(=O)(=O)c1cccs1)c1c(F)cccc1F (stereo not given)	none (no result: Cl transport mod)
C/C(=N\N(Cc1ccccc1)c1ccccc1)c1cccnc1	none
CC1(C)Cc2c(cnn2-c2ccc(F)cc2)C(NC(=O)C(C)(C)O)C1 (stereo not given)	none (no result: Cl transport mod)
CCOc1ccc(NC(=S)NC2CC3CCC(C2)N3Cc2ccco2)cc1 (stereo not given)	KCNK9 inh -7.2
S=c1nc(-c2ccccc2)n(Cc2ccco2)c2c1CCCC2	Cl transport mod 15 (no result: hERG protect, KCNQ1 block, KCNK3 inh, KCNK9 inh, KCNQ1 pot)
NC1=NC2(CCC(c3ccccc3)CC2)n2c(nc3ccccc32)N1 (stereo not given)	KCNK9 inh -7.9
Cc1cc(SCC(=O)Nc2c(C)n(C)n(-c3ccccc3)c2=O)nc2ccccc12	none (no result: Cl transport mod)
CCOC(=O)/C(=C/C=C1\Sc2cc(C)c(C)cc2N1CC)C(C)=O	KCNQ1 block 13
OC(CNCc1ccccc1F)(c1ccc(F)cc1)c1ccc(F)cc1	KCNK9 inh -7
CCOc1ccc(C(=O)NCC(C)NC(=O)c2ccc(OCC)cc2)cc1 (stereo not given)	KCNQ1 block 14 (no result: Cl transport mod)
CCN(CC)C(=O)CN1C(=O)C2CC=C(Cl)CC2C1=O (stereo not given)	hERG protect 5.8
Cn1c(=O)c(Oc2ccc(Cl)cc2)c(O)c2ccccc21	none (no result: Cl transport mod)
Cn1c(=O)c(Nc2ccc(Cl)cc2)c2c3c(cccc31)C(=O)c1ccccc1-2	KCNQ1 block 9 (no result: KCNK3 inh)
O=C1/C(=C/c2ccc(O)cc2)SC(=S)N1Cc1cccnc1	none
Cc1ccc(-c2nc(Nc3ccc(O)cc3)c3ccccc3n2)cc1	none (no result: Cl transport mod)
O=C(/C=C/c1cc(Br)ccc1O)c1ccco1	KCNK3 inh -9.8
CCC/C=C(\CCC)C(NS(=O)(=O)c1cccc2cccnc12)c1ccc(C(=O)OC)cc1 (stereo not given)	KCNQ1 block 6 (no result: KCNK3 inh)
O=C(CNC(=O)c1ccc(Cl)cc1Cl)OCc1cn2cc(Br)ccc2n1	none (no result: hERG protect, KCNQ1 block, KCNK9 inh, KCNQ1 pot, Cl transport mod)
COc1ccc(C(=O)Nc2cc(C)nn2-c2cccc(F)c2)cc1OC	none (no result: Cl transport mod)
COc1ccc(C(=O)N/C(=C\c2cccc3ccccc23)C(=O)N2CCN(C)CC2)cc1OC	hERG protect 9.7
COc1cccc(NC(=O)CSc2nc(O)c(C)c(=O)n2-c2ccc(C)cc2)c1	none (no result: Cl transport mod)
O=C(CCc1nc2ccccc2c(=O)[nH]1)NNC(=O)c1ccc(F)cc1	none (no result: hERG protect, KCNQ1 block, KCNK9 inh, KCNQ1 pot, Cl transport mod)
COc1ccc(NC(=O)C(=O)NNC(=O)C(C)Oc2ccc(Cl)cc2Cl)cc1 (stereo not given)	hERG protect 35, KCNQ1 pot 108, Cl transport mod 76
Cc1ccc(NC(=O)CSc2ncn(-c3ccccc3)n2)cc1C	none
O=C1OC(c2ccc(O)cc2)(c2ccccc2O)c2ccccc21 (stereo not given)	none (no result: hERG protect, KCNQ1 block, KCNK9 inh, KCNQ1 pot, Cl transport mod)
O=C(O)Cn1nc(-c2ccc(Cl)cc2)ccc1=O	none (no result: Cl transport mod)
COCCn1c(SCC(=O)Nc2ccc3c(c2)OCCO3)nnc1-c1ccncc1	none (no result: hERG protect, KCNQ1 block, KCNK9 inh, KCNQ1 pot, Cl transport mod)
CN(Cc1ccccc1)C1=CC(=[N+]2CCCCC2)CC(C)(C)C1	KCNQ1 block 6
CC(=O)C1=C(C)Nc2ncnn2C1c1ccc(Br)cc1 (stereo not given)	none (no result: Cl transport mod)
C=C[C@@]1(C)CC(=O)[C@]2(O)[C@@]3(C)[C@@H](O)CCC(C)(C)[C@@H]3[C@H](O)[C@H](OC(C)=O)[C@@]2(C)O1	KCNQ1 pot 12 (no result: Cl transport mod)
CCCOc1cccc(C(=O)NCCNC(=O)c2ccc(C)nc2)c1	none (no result: Cl transport mod)
O=c1c(-c2ccccc2)nc(-c2ccccc2)cn1O	hERG protect 4.9 (no result: Cl transport mod)
Cc1noc(C)c1COc1cccc(C(=O)OC(C)C#N)c1 (stereo not given)	none
Cc1cc(Br)ccc1NC(=O)CN(C)C(=O)C1CCN(c2ncnc3sc(C)c(C)c23)CC1	none (no result: hERG protect, KCNQ1 block, KCNK9 inh, KCNQ1 pot, Cl transport mod)

Assay outcomes: PubChem, several laboratories
